One may read the IC50 as the concentration that gives 50% inhibition. Lower therefore signals inhibition by little substance.

Molecules are shown by their SMILES.

The target in test [1] is Serotonin 1 (5-HT1) receptor (Rattus norvegicus, UniProt P28564+P30940+P19327+P28565). In words: Ability to inhibit binding of titreated serotonin to the 5-hydroxytryptamine 1 receptor in rat brain frontal cortex membranes. Format: cell membranes, Membrane.
Test [2] deals with T1, Serotonin 2 (5-HT2) receptor (Rattus norvegicus, UniProt P30994+P08909+P14842). In words: Ability to inhibit binding of titreated spiperone to 5-hydroxytryptamine 2 receptor in rat brain frontal cortex membranes. Format: cell membranes, Membrane. In short, it runs like this: (§1)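 5HT-2 binding in rat frontal cortex membranes with [3H]spiperone as radioligand. Tested at eleven concentrations between 0.1 and 10 000 nM, each in duplicate. IC50 is the concentration that halves specific binding, obtained by curve fitting.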

For test [3], the system named is Rattus norvegicus. The test can be described thus: In vivo serum corticosterone concentration in male Wistar rats after injecting 0.3 mg/kg of compound subcutaneously. Format: functional, organism-based. Also noted: dose 0.3 mg/kg. The essentials: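 Serum corticosterone in male Wistar rats, measured spectrofluorometrically and reported per 100 mL of serum.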
Test [4] is filed under the species Rattus norvegicus. In words: Effect on 5HIAA (5-hydroxyindoleacetic acid) concentration in hypothalamus as an index of serotonin turnover in male Wistar rats expressed as percent of control. Format: functional. The essentials:
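Hypothalamic 5-hydroxyindoleacetic acid in male Wistar rats, used as an index of serotonin turnover. Measured by liquid chromatography with electrochemical detection and expressed as percent of control.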

The target in test [5] is T1, Serotonin 2 (5-HT2) receptor. In words: Ability to inhibit binding of titreated spiperone to the 5-hydroxytryptamine 2 receptor in rat brain frontal cortex membranes. Format: cell membranes, Membrane. The essentials: as §1

Consider `CCCN(CCC)C1Cc2c[nH]c3ccc(Br)c(c23)C1` (stereo unspecified), for which the figures for the half-maximal inhibitory concentration (IC50) in test [1] and in test [2] were 241 nM and 15444 nM, respectively. In the test with Rattus norvegicus [3], this compound registered a Concentration of 13 µg 100ml-1. Moreover, in the test listed under Rattus norvegicus [4], the “5-HIAA level, % of control” value stood at 77%.
For `CCCN(CCC)C1Cc2c[nH]c3ccc(C(N)=O)c(c23)C1` (stereo unspecified), the IC50 in test [1] was determined as 83 nM; in test [5], 4817 nM. In the test on Rattus norvegicus [3], this compound displayed a Concentration of 49 µg 100ml-1. In addition, in the test listed under Rattus norvegicus [4], the “5-HIAA level, % of control” value stood at 61%.
Turning to `CCCN(CCC)C1Cc2c[nH]c3ccc(C#N)c(c23)C1` (stereo unspecified), the figures for the IC50 in test [1] and in test [2] were 90 nM and 390 nM, respectively. Further, in the test on Rattus norvegicus [3], the Concentration was 47 µg 100ml-1. The “5-HIAA level, % of control” value in the test filed under Rattus norvegicus [4] came out at 90%.
As for `CCCN(CCC)C1Cc2cccc3[nH]cc(c23)C1` (stereo unspecified), the IC50 is 141 nM in test [1] and 723 nM in test [2].
Consider `CN(C)C1Cc2c[nH]c3ccc(C(N)=O)c(c23)C1` (stereo unspecified), for which the IC50 in test [1] is 390 nM; in test [5], 5440 nM. Also, in the test with Rattus norvegicus [3], the Concentration stood at 9 µg 100ml-1. Moreover, in the test listed under Rattus norvegicus [4], the “5-HIAA level, % of control” value is reported as 99%.
In the case of `CCCN(CCC)C1Cc2c[nH]c3ccc(OC)c(c23)C1` (stereo unspecified), the IC50 came out at 36 nM in test [1] and 1179 nM in test [5]. Moreover, the Concentration in the test with Rattus norvegicus [3] was found to be 48 µg 100ml-1. The “5-HIAA level, % of control” value in the test filed under Rattus norvegicus [4] was 58%.
On the same counts, the results for `COc1ccc2[nH]cc3c2c1CC(N(C)C)C3` (stereo unspecified) are 96 nM, 1756 nM, 41 µg 100ml-1 and 65%.

The values are drawn from ChEMBL document CHEMBL1124200, “6-substituted 1,3,4,5-tetrahydrobenz[cd]indol-4-amines: potent serotonin agonists” (J Med Chem, 1988).
